Data: ChEMBL document CHEMBL1806372, “Cytotoxic ring A-modified steroid analogues derived from Grundmann's ketone” (Eur J Med Chem, 2011)
Calls of active or inactive are those of the source. The rule behind the calls is not given here.

Key:
Type in all cases: functional
UACC-62 = test: Growth inhibition of human UACC62 cells after 48 hrs by sulforhodamine B assay; conditions: UACC-62, 48 h
In short: (§1)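 NCI 60-cell panel five-dose assay. GI50, TGI and LC50 are derived from log concentration versus % growth inhibition curves. Cell lines insensitive at the top concentration are given a ">" prefix.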

U-251 [1] = test: Growth inhibition of human U251 cells after 48 hrs by sulforhodamine B assay; conditions: U-251, 48 h; in short: as §1
MOLT-4 = test: Growth inhibition of human MOLT4 cells after 48 hrs by sulforhodamine B assay; conditions: MOLT-4, 48 h
In short: (§2)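 GI50, TGI and LC50 were derived from log concentration versus % growth inhibition curves for each cell line. GI50 is the concentration giving a 50% decrease in net cell growth. Insensitive lines are reported as greater than the highest concentration.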

TK-10 = test: Growth inhibition of human TK10 cells after 48 hrs by sulforhodamine B assay; conditions: TK-10, 48 h; in short: as §1
CCRF-CEM = test: Growth inhibition of human CCRF-CEM cells after 48 hrs by sulforhodamine B assay
In short: (§3)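 From log concentration versus % growth curves, GI50 (50% decrease in net growth), TGI (total growth inhibition) and LC50 (net 50% loss of initial cells) are derived for each line.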

SK-MEL-2 = test: Cytotoxicity against human SK-MEL-2 cells after 48 hrs by sulforhodamine B assay; conditions: SK-MEL-2, 48 h, read-out: LC50 (the source's name)
In short: (§4)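 NCI 60 human tumour cell line panel run to the NCI protocol. GI50, TGI and LC50 come from log concentration vs % growth inhibition curves for each cell line. Lines insensitive at the top concentration are reported with ">".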

SK-MEL-28 = test: Growth inhibition of human SK-MEL-28 cells after 48 hrs by sulforhodamine B assay; conditions: SK-MEL-28, 48 h; in short: as §2
OVCAR-5 = test: Cytotoxicity against human OVCAR5 cells after 48 hrs by sulforhodamine B assay; conditions: OVCAR-5, 48 h, read-out: LC50 (the source's name); in short: as §4
786-0 [2] = test: Growth inhibition of human 786-0 cells after 48 hrs by sulforhodamine B assay; conditions: 786-0, 48 h; in short: as §3
SW-620 = test: Growth inhibition of human SW620 cells after 48 hrs by sulforhodamine B assay; conditions: SW-620, 48 h; in short: as §1
MDA-MB-231 = test: Growth inhibition of human MDA-MB-231 cells after 48 hrs by sulforhodamine B assay; conditions: MDA-MB-231, 48 h; in short: as §2
Burkholderia gladioli = test: Antibacterial activity against Pseudomonas antimicrobica assessed as zone of inhibition at 5 uL and 32 degC after 36 hrs by disk diffusion method
In short: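 Disc diffusion on AC agar, each strain spread evenly over the medium; test compounds given as 1% (w/v) DMSO solutions. Plates covered and incubated 36 h at 32 °C, then the diameter of the zone of inhibited growth measured in mm. Tetracycline served as antibacterial reference.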

MCF7 = test: Cytotoxicity against human MCF7 cells after 48 hrs by sulforhodamine B assay; conditions: MCF7, 48 h, read-out: LC50 (the source's name); in short: as §4
HOP-92 = test: Cytotoxicity against human HOP92 cells after 48 hrs by sulforhodamine B assay; conditions: HOP-92, 48 h, read-out: LC50 (the source's name); in short: as §4
A498 = test: Cytotoxicity against human A498 cells after 48 hrs by sulforhodamine B assay; conditions: A498, 48 h, read-out: LC50 (the source's name); in short: as §4
RXF 393 = test: Cytotoxicity against human RXF393 cells after 48 hrs by sulforhodamine B assay; conditions: RXF 393, 48 h, read-out: LC50 (the source's name); in short: as §4
ACHN = test: Cytotoxicity against human ACHN cells after 48 hrs by sulforhodamine B assay; conditions: read-out: LC50 (the source's name); in short: as §4
786-0 [3] = test: Cytotoxicity against human 786-0 cells after 48 hrs by sulforhodamine B assay; conditions: 786-0, 48 h, read-out: LC50 (the source's name); in short: as §4
CAKI-1 = test: Cytotoxicity against human Caki1 cells after 48 hrs by sulforhodamine B assay; conditions: CAKI-1, 48 h, read-out: LC50 (the source's name); in short: as §4
SK-MEL-5 = test: Cytotoxicity against human SK-MEL-5 cells after 48 hrs by sulforhodamine B assay; conditions: SK-MEL-5, 48 h, read-out: LC50 (the source's name); in short: as §4
U-251 [4] = test: Cytotoxicity against human U251 cells after 48 hrs by sulforhodamine B assay; conditions: U-251, 48 h, read-out: LC50 (the source's name)
MDA-MB-468 = test: Cytotoxicity against human MDA-MB-468 cells after 48 hrs by sulforhodamine B assay; conditions: MDA-MB-468, 48 h, read-out: LC50 (the source's name); in short: as §4

In the case of `CC(C)CCC[C@@H](C)[C@H]1CC[C@H]2C3=CC[C@@H]4C(=O)C=CC(=O)[C@@H]4[C@@H]3CC[C@]12C`, the GI50 (UACC-62) is reported as 752 nM, the TGI (UACC-62) is reported as over 100000 nM and the GI50 (U-251 [1]) is reported as 94 nM. For the same compound, the TGI (U-251 [1]) was 1230 nM, the GI50 (MOLT-4) was 312 nM and the TGI (MOLT-4) was over 100000 nM. The GI50 (TK-10) was 2650 nM, the TGI (TK-10) was over 100000 nM and the GI50 (CCRF-CEM) was 189 nM. For the same compound, the TGI (CCRF-CEM) was over 100000 nM, the CC50 (SK-MEL-2) was over 100000 nM and the GI50 (SK-MEL-28) was 302 nM. For the same compound, the CC50 (OVCAR-5) was over 100000 nM, the GI50 (786-0 [2]) was 311 nM and the TGI (786-0 [2]) was 1500 nM. The GI50 (SW-620) was 141 nM, the GI50 (MDA-MB-231) was 343 nM and the TGI (MDA-MB-231) was 1760 nM. For the same compound, the “diameter of the inhibition zone (DIZ)” value (Burkholderia gladioli) was “inactive”.

`CC(C)CCC[C@@H](C)[C@H]1CC[C@H]2C3=CCn4c(=O)ccc(=O)n4[C@@H]3CC[C@]12C` was tested, and the GI50 (UACC-62) was 544 nM, the TGI (UACC-62) was 1950 nM and the GI50 (U-251 [1]) was 438 nM. The TGI (U-251 [1]) was 1590 nM, the GI50 (MOLT-4) was 545 nM and the TGI (MOLT-4) was 4130 nM. For the same compound, the CC50 (MCF7) was 4260 nM, the GI50 (TK-10) was 356 nM and the TGI (TK-10) was 1260 nM. It also gave a CC50 (HOP-92) of 3760 nM, a CC50 (A498) of 4870 nM and a CC50 (RXF 393) of 5430 nM. For the same compound, the GI50 (CCRF-CEM) was 360 nM, the TGI (CCRF-CEM) was over 100000 nM and the CC50 (SK-MEL-2) was 3390 nM. The CC50 (ACHN) was 5190 nM, the GI50 (SK-MEL-28) was 512 nM and the TGI (SK-MEL-28) was 1650 nM. It also gave a CC50 (786-0 [3]) of 4430 nM, a CC50 (CAKI-1) of 3470 nM and a CC50 (OVCAR-5) of 7840 nM. The GI50 (786-0 [2]) was 713 nM, the TGI (786-0 [2]) was 1950 nM and the GI50 (SW-620) was 375 nM. For the same compound, the TGI (SW-620) was 1360 nM, the CC50 (SK-MEL-5) was 4520 nM and the CC50 (U-251 [4]) was 4180 nM. The GI50 (MDA-MB-231) was 1040 nM, the TGI (MDA-MB-231) was 2540 nM and the CC50 (MDA-MB-468) was 9420 nM.
